Assay results collected from several papers.
Protocols differ between the studies behind these lines. ≈ marks a conversion by molar mass, not a printed value.

SMILES | organism | assay | system | setting | measurement | value
Nc1ccn([C@@H]2CS[C@H](CO)O2)c(=O)n1 | Hepatitis B virus | viral replication, qPCR | HepG2.2.15 | 6 days | IC50 | 7.37 µM
Cc1ccc(C)n1-c1ccc(-c2n[nH]c(=S)[nH]2)cc1 | Saccharomyces cerevisiae | microbial growth, broth dilution | ATCC9763 | – | MIC | > 500 µg/mL
O=C(Nc1cc(F)c(F)c(F)c1)c1ccc(F)c(S(=O)(=O)NCc2ccc(B(O)O)cc2)c1 | Hepatitis B virus | viral replication, inhibitor, qPCR | HePAD38 | 6 days | EC50 | 380 nM
O=C(O)CCc1ccccc1Oc1ccc(-c2noc(-c3ccc(O)cc3)n2)cc1 | Clostridioides difficile | microbial growth, broth dilution | – | 48 h | MIC | 4 µg/mL (≈ 9.94 µM)
CC1(C)OB(c2ccc(CNS(=O)(=O)c3cc(C(=O)Nc4cc(F)c(F)c(F)c4)ccc3F)cc2)OC1(C)C | Hepatitis B virus | viral replication, inhibitor, qPCR | HePAD38 | 6 days | EC50 | 490 nM
COc1c(N2C[C@@H]3CCCN[C@@H]3C2)c(F)cc2c(=O)c(C(=O)O)cn(C3CC3)c12 | Aliivibrio fischeri | microbial growth | – | – | MIC90 | 0.06 µg/mL (≈ 0.149 µM)
O=C(O)CNc1ccc(-c2nc(-c3ccc(Oc4ccccc4)cc3)no2)cc1 | Clostridioides difficile | microbial growth, broth dilution | – | 48 h | MIC | 13 µg/mL (≈ 33.6 µM)
O=C(N/N=C/c1ccc([N+](=O)[O-])o1)c1ccc(O)cc1 | Aliivibrio fischeri | microbial growth | – | – | MIC90 | 7.8 µg/mL (≈ 28.3 µM)
Cl.NCCc1ccccc1Oc1ccc(-c2noc(-c3ccc(O)cc3)n2)cc1 | Clostridioides difficile | microbial growth, broth dilution | – | 48 h | MIC | 8 µg/mL
Cc1ccc(C)n1-c1ccc(-c2nnc(-c3ccccc3[N+](=O)[O-])[nH]2)cc1 | Saccharomyces cerevisiae | microbial growth, broth dilution | ATCC9763 | – | MIC | 31.2 µg/mL (≈ 87 µM)
